pEC50: −log10 of the molar value. In brackets after ≈: the same amount, converted by molar mass. Activity calls are given as the source filed them.
Columns and labels:
[1] = system: Galleria mellonella; test: Toxicity in Candida albicans ATCC 90028 infected Galleria mellonella larvae infected with 20 uM compound pre-treated cell suspensions assessed as improvement in larvae health index scores incubated in dark for 144 hrs at 30 degC and measured every 24 hrs; type: organism-based; conditions: in vivo
[2] = system: Candida albicans; test: Fungicidal activity against Candida albicans ATCC 90028 assessed as reduction in cell viability in RPMI medium in presence of sorbitol; type: functional
[3] = system: Candida albicans; test: Ratio of MFC for fungicidal activity against Candida albicans ATCC 90028 assessed as reduction in cell viability in RPMI medium in presence of sorbitol to MFC for fungicidal activity against Candida albicans ATCC 90028 assessed as reduction in cell viability in RPMI medium in absence of sorbitol; type: functional
[4] = system: Candida albicans; test: Fungicidal activity against Candida albicans ATCC 90028 assessed as log reduction in cell viability at 16 ug/ml after 48 hrs at 35 degC; type: functional
Method in brief: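 MFC assay on C. albicans ATCC 90028 following M27-A3, at the molar equivalent of 16 µg/mL. CFU of treated cells were compared with CFU of the untreated inoculum. Activity is given as lg R = lg CFU/mL control − lg CFU/mL treated, and lg R ≥3 was defined as fungicidal. Values are means of two independent experiments.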

[5] = system: Vero; test: Cytotoxicity in African green monkey Vero cells at 256 ug/ml incubated for 3 to 18 hrs by XTT assay; type: cell-based; conditions: chlorocebus sabaeus
[6] = system: CCRF-CEM; test: Antiproliferative activity against human CCRF-CEM cells after 72 hrs by MTT assay; type: functional, cell-based
Method in brief: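 EC50 was derived from a repeat 72 h MTT assay in CCRF-CEM or MCF-7 cells. It is the concentration killing 50% of tumour cells compared with control cells incubated without inhibitor in 0.5% DMSO.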

[7] = system: Candida albicans; test: Antibiofilm activity in Candida albicans ATCC 90028 assessed as early apoptotic morphological changes by measuring crescent-shaped nuclei at 20 uM after 18 hrs by acridine orange/ethidium bromide staining-based confocal laser scanning fluorescence microscopic analysis; type: functional
Method in brief: (§1)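 Unfixed biofilm cells were dual-stained in situ with acridine orange and ethidium bromide, each at 100 µg/mL. Confocal fluorescence and DIC imaging scored green AO nuclei, crescent-shaped chromatin, reddish-orange late apoptotic/necrotic cells and EB uptake, against untreated control biofilm. […]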

[8] = system: Candida albicans; test: Growth inhibition of Candida albicans ATCC 90028 at 0.25 ug/ml incubated for 18 hrs at 35 degC by broth microdilution method relative to control; type: functional; conditions: ATCC 90028, 18 h, read-out: GI
[9] = system: Candida albicans; test: Growth inhibition of Candida albicans ATCC 90028 at 0.5 ug/ml incubated for 18 hrs at 35 degC by broth microdilution method relative to control; type: functional; conditions: ATCC 90028, 18 h, read-out: GI
[10] = system: Candida albicans; test: Fungicidal activity against Candida albicans ATCC 90028 assessed as reduction in cell viability in RPMI medium in absence of sorbitol; type: functional
[11] = system: Candida albicans; test: Antibiofilm activity in Candida albicans ATCC 90028 assessed as increase in chitin distribution within biofilm cells at 20 uM after 18 hrs by calcofluor white staining-based confocal laser scanning microscopic analysis; type: functional, organism-based
[12] = system: Candida albicans; test: Antifungal activity against Candida albicans ATCC 90028 assessed as reduction in cell viability at 8 uM at after 48 hrs in presence of ergosterol by XTT assay; type: functional
[13] = system: Candida albicans; test: (§2) Antifungal activity against Candida albicans ATCC 90028 infected in Galleria mellonella larvae infected with 20 uM compound pre-treated cell suspensions assessed as reduction in larval hemocytes incubated in dark for 144 hrs at 30 degC and measured every 24 hrs by hematoxylin and eosin staining-based light microscopic analysis; type: functional, organism-based
[14] = system: Candida albicans; test: Fungicidal activity against Candida albicans ATCC 90028 assessed as log reduction in cell viability at 10 uM in RPMI medium in absence of sorbitol; type: functional
[15] = system: Candida albicans; test: Inhibition of biofilm formation of Candida albicans ATCC 90028 up to 20 uM […] by XTT assay; type: functional, organism-based
[16] = In-vitro chitinolytic activity of the compound assessed as p-nitrophenyl release from N-acetyl-beta-D-glucosaminide at 20 uM by chitinolytic activity assay; type: functional
[17] = system: Candida albicans; test: as §2, with “fat body formation” for “larval hemocytes incubated”; type: functional, organism-based
[18] = system: Candida albicans; test: Antifungal activity against Candida albicans ATCC 90028 infected in Galleria mellonella larvae infected with 20 uM compound pre-treated cell suspensions assessed as melanization incubated in dark for 144 hrs at 30 degC and measured every 24 hrs (reference value: 65%); type: functional
[19] = system: Candida albicans; test: as §2, with “31” for “20”, “fungal cell nodules” for “larval hemocytes incubated”; type: functional, organism-based
[20] = system: Candida albicans; test: Effect on dilpoid nuclei level in Candida albicans ATCC 90028 planktonic forms at 128 ug/ml by ethidium bromide staining based gel electrophoresis and confocal laser scanning microscopy; type: functional, organism-based
[21] = system: Candida albicans; test: Antibiofilm activity in Candida albicans ATCC 90028 assessed as increase in chitin distribution within biofilm cells at 248 uM after 18 hrs by calcofluor white staining-based confocal laser scanning microscopic analysis; type: functional, organism-based
[22] = system: Candida albicans; test: Antibiofilm activity in Candida albicans ATCC 90028 assessed as early apoptotic morphological changes by measuring crescent-shaped nuclei at 248 uM after 18 hrs by acridine orange/ethidium bromide staining-based confocal laser scanning fluorescence microscopic analysis; type: functional; method in brief: as §1
[23] = system: Candida albicans; test: Effect on dilpoid nuclei level in Candida albicans ATCC 90028 planktonic forms at 0.03 ug/ml by ethidium bromide staining based gel electrophoresis and confocal laser scanning microscopy; type: functional, organism-based
[24] = system: Candida albicans; test: Antifungal activity against Candida albicans ATCC 90028 infected in Galleria mellonella larvae infected with 31 uM compound pre-treated cell suspensions assessed as cocoon formation incubated in dark for 144 hrs at 30 degC and measured every 24 hrs (reference value: 65%); type: functional
[25] = system: Candida albicans; test: Induction of endochitinase release in Candida albicans ATCC 90028 assessed as p-nitrophenyl release from triacetylochitotriose substrate A at 248 uM by chitinolytic activity assay; type: functional, organism-based
[26] = system: Candida albicans; test: as §2, with “31” for “20”, “fungal burden” for “larval hemocytes incubated”; type: functional, organism-based
[27] = system: Candida albicans; test: Inhibition of biofilm formation of Candida albicans ATCC 90028 up to 248 uM […] by XTT assay; type: functional, organism-based
[28] = system: Candida albicans; test: Antibiofilm activity in Candida albicans ATCC 90028 assessed as cell membrane lysis at 248 uM after 18 hrs by acridine orange/ethidium bromide staining-based confocal laser scanning fluorescence microscopic analysis; type: functional, organism-based; method in brief: as §1
[29] = system: Candida albicans; test: Disruption of cell wall in Candida albicans SC5314 assessed as decrease in chitin level by measuring chitin mean staining index at 248 uM after 18 hrs by calcofluor white staining-based flow cytometric analysis (reference value: 496 +/- 51); type: functional
[30] = system: Candida albicans; test: Induction of apoptosis in Candida albicans ATCC 90028 protoplast assessed as viable cells at 248 uM after 48 hrs Annexin V-FITC/propidium iodide staining based flow cytometric analysis (reference value: 96.38 +/- 2.05%); type: functional
[31] = system: Candida albicans; test: as §2, with “31” for “20”, “fat body formation” for “larval hemocytes incubated”; type: functional, organism-based

CC(Cn1cnc2c1c(=O)n(C)c(=O)n2C)OCc1cn(CCCn2nc3c(Br)c(Br)c(Br)c(Br)c3n2)nn1 (stereo not given)
Activity [1]: Toxic
MFC [2]: 10 µM
Ratio [3]: 2
log(activity) [4]: 8
Activity [5]: Toxic
pEC50 [6]: 5.19
fold change (FC) [7]: 2
inhibition of growth at 0.25 µg/mL [8]: 99.4%
inhibition of growth at 0.5 µg/mL [9]: 99.2%
MFC [10]: 5 µM (≈ 3.97 µg/mL)
Activity [11]: Active
Activity [12]: 68%
Activity [13]: Active
log(activity) [14]: 6.81
inhibition [15]: inactive
Activity [16]: 0.01 to 0.03 µmol/min
Activity [17]: Active
Activity [18]: 80%

CC(CN1c2ccccc2Sc2ccccc21)OC(=O)OC(C)Cn1cnc2c1c(=O)n(C)c(=O)n2C (stereo not given)
Activity [19]: Active
Activity [20]: inactive
Activity [21]: Active
log(activity) [4]: 8
Activity [5]: Toxic
fold change (FC) [22]: 2
inhibition of growth at 0.25 µg/mL [8]: 99.9%
inhibition of growth at 0.5 µg/mL [9]: 99.9%
Activity [23]: inactive
Activity [24]: 98%
Activity [25]: inactive
Activity [26]: Active
inhibition [27]: inactive
Activity [28]: Active
Activity_index [29]: 550
Activity [30]: 2.8%
Activity [31]: Active
